Data on six compounds can be found in ChEMBL document CHEMBL4325889, “Natural products hybrids: 3,5,4'-Trimethoxystilbene-5,6,7-trimethoxyflavone chimeric analogs as potential cytotoxic agents against diverse human cancer cells” (Eur J Med Chem, 2019).

One assay relates to RXF 393. The assay can be described thus: Growth inhibition of human RXF393 cells at 10 uM after 48 hrs by SRB assay relative to control. The class given is functional. As to conditions: RXF 393, 48 h, read-out: GI. Summed up:
(§1)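 Screened at the National Cancer Institute by the standard NCI protocol using the sulforhodamine B assay, which measures cellular protein. Single dose of 10 µM. Result is percent growth inhibition; values above 100% mean cell number fell below the initial population. Values are the average of duplicates.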

For another assay, the system named is NCI/ADR-RES. Put plainly: Growth inhibition of human NCI/ADR-RES cells at 10 uM after 48 hrs by SRB assay relative to control. Conditions: read-out: GI. The class given is functional. Summed up: as §1
For orientation: Sulforhodamine B stains cellular protein and so reports cell mass.

A short description of assay [1]: Cytotoxicity against human IOSE-80PC cells after 48 hrs by MTT assay. It is filed as cell-based. In a few lines: (§2)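 Normal human lung epithelial L132 and ovarian epithelial IOSE-80PC cells were tested by MTT viability assay, and IC50 was determined.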
The test system of another assay is BT-549. The assay can be described thus: Growth inhibition of human BT549 cells at 10 uM after 48 hrs by SRB assay relative to control. The class given is functional. Conditions: BT-549, 48 h, read-out: GI. In a few lines: as §1
For another assay, the system named is L132. The assay can be described thus: Cytotoxicity against human L-132 cells after 48 hrs by MTT assay. The class given is cell-based. Conditions: L132, 48 h. In a few lines: as §2
A further assay deals with K562. Put plainly: Growth inhibition of human K562 cells at 10 uM after 48 hrs by SRB assay relative to control. It is filed as functional. Conditions: K562, 48 h, read-out: GI. In a few lines: as §1
The test system of a further assay is SNB-19. The assay can be described thus: Growth inhibition of human SNB19 cells at 10 uM after 48 hrs by SRB assay relative to control. The class given is functional. Conditions: SNB-19, 48 h, read-out: GI. Summed up:
(§3)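 NCI screen against its human cancer cell line panel by the standard NCI protocol, SRB protein stain. Single dose of 10 μM. Percent growth inhibition versus control; values above 100% mean the cell population fell below the starting number. Each value is the mean of duplicates.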

For another assay, the system named is MDA-MB-435. Put plainly: Growth inhibition of human MDA-MB-435 cells at 10 uM after 48 hrs by SRB assay relative to control. The class given is functional. As to conditions: MDA-MB-435, 48 h, read-out: GI. Summed up: as §1
The subject of a further assay is OVCAR-8. The assay can be described thus: Growth inhibition of human OVCAR8 cells at 10 uM after 48 hrs by SRB assay relative to control. As to conditions: OVCAR-8, 48 h, read-out: GI. It is filed as functional. In a few lines: as §1
Another assay deals with UACC-62. The assay can be described thus: Growth inhibition of human UACC62 cells at 10 uM after 48 hrs by SRB assay relative to control. The class given is functional. As to conditions: UACC-62, 48 h, read-out: GI. In a few lines:
as §3

The test system of another assay is OVCAR-3. Put plainly: Growth inhibition of human OVCAR3 cells at 10 uM after 48 hrs by SRB assay relative to control. It is filed as functional. As to conditions: OVCAR-3, 48 h, read-out: GI. Summed up:
as §1

The subject of another assay is HCT-116. The assay can be described thus: Growth inhibition of human HCT116 cells at 10 uM after 48 hrs by SRB assay relative to control. The class given is functional. As to conditions: HCT-116, 48 h, read-out: GI. Summed up:
as §1

A further assay has as its system SF-268. Put plainly: Growth inhibition of human SF268 cells at 10 uM after 48 hrs by SRB assay relative to control. It is filed as functional. Conditions: SF-268, 48 h, read-out: GI. Summed up:
as §1

For a further assay, the system named is HL-60(TB). Put plainly: Growth inhibition of human HL-60(TB) cells at 10 uM after 48 hrs by SRB assay relative to control. It is filed as functional. Conditions: HL-60, 48 h, read-out: GI. Summed up: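 Run at NCI under its standard single-dose protocol against a leukemia cell panel. Cells were exposed to 10 µM; growth was read by sulforhodamine B staining of cellular protein and expressed as % growth inhibition versus untreated control. Values above 100% mean the cell population fell below the starting count (cytocidal). Each value is the average of duplicates.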

Another assay concerns NCI-H226. Put plainly: Growth inhibition of human NCI-H226 cells at 10 uM after 48 hrs by SRB assay relative to control. It is filed as functional. As to conditions: NCI-H226, 48 h, read-out: GI. In a few lines:
as §1

A further assay has as its system SK-MEL-5. The assay can be described thus: Growth inhibition of human SK-MEL-5 cells at 10 uM after 48 hrs by SRB assay relative to control. The class given is functional. As to conditions: SK-MEL-5, 48 h, read-out: GI. In a few lines: as §1
In another assay the test system is PC-3. The assay can be described thus: Growth inhibition of human PC3 cells at 10 uM after 48 hrs by SRB assay relative to control. It is filed as functional. As to conditions: PC-3, 48 h, read-out: GI. In a few lines:
as §1

Another assay concerns DU-145. Put plainly: Growth inhibition of human DU145 cells at 10 uM after 48 hrs by SRB assay relative to control. Conditions: DU-145, 48 h, read-out: GI. It is filed as functional. In a few lines: as §1
The subject of another assay is HCC 2998. The assay can be described thus: Growth inhibition of human HCC2998 cells at 10 uM after 48 hrs by SRB assay relative to control. It is filed as functional. Conditions: HCC 2998, 48 h, read-out: GI. Summed up: as §1
The test system of another assay is OVCAR-5. The assay can be described thus: Growth inhibition of human OVCAR5 cells at 10 uM after 48 hrs by SRB assay relative to control. It is filed as functional. As to conditions: OVCAR-5, 48 h, read-out: GI. In a few lines: as §1

pIC50: −log10 of the molar value.

The pIC50 is the negative decadic logarithm of the IC50, by convention in mol/L. A higher pIC50 goes with a small IC50. Consider `COc1ccccc1C(=O)Nc1cccc(-c2cc(=O)c3c(OC)c(OC)c(OC)cc3o2)c1`, for which the inhibition of growth at 10 µM with RXF 393 was 41%; with NCI/ADR-RES it was 41.8%; with BT-549, 54.1%; in the assay on K562, 63.6%; in the assay on SNB-19, 63.8%; in the assay with MDA-MB-435 it was 56.5%. In addition, the inhibition of growth at 10 µM in the assay with OVCAR-8 was 61.3%; with UACC-62, 56.9%; with OVCAR-3 it was 48.6%; with HCT-116 it was 63.3%; in the assay with SF-268, 45.5%; with HL-60(TB), 42.3%. In addition, the inhibition of growth at 10 µM in the assay on NCI-H226 was 41.6%; with SK-MEL-5, 75%; in the assay on PC-3, 70%; in the assay with DU-145, 55.1%; in the assay on HCC 2998, 32.2%; in the assay on OVCAR-5, 18.8%. For the same compound, the pIC50 (in [1]; with L132) was under 4.00 each time.
For `COc1cc2oc(-c3cccc(NC(=O)c4ccc5c(c4)OCO5)c3)cc(=O)c2c(OC)c1OC`, the inhibition of growth at 10 µM in the assay on RXF 393 is 53.5%; in the assay with NCI/ADR-RES it was 42.4%; in the assay on BT-549 it was 58.6%; in the assay with K562, 82.6%; with SNB-19, 54.4%; in the assay on MDA-MB-435, 46.7%. Further, the inhibition of growth at 10 µM was determined as 53.7% in the assay on OVCAR-8; 50% in the assay with UACC-62; 47% in the assay with OVCAR-3; 64.5% in the assay with HCT-116; 51.9% in the assay with SF-268; 65.4% in the assay with HL-60(TB). For the same compound, the inhibition of growth at 10 µM in the assay with NCI-H226 came out at 34.3%; in the assay on SK-MEL-5, 83.6%; with PC-3, 112%; with DU-145, 47.1%; in the assay with HCC 2998, 46.9%; with OVCAR-5 it was 6.14%. Moreover, the pIC50 in assay [1] is under 4.00; in the assay on L132 it was 4.26.
Turning to `COc1ccc(C(=O)Nc2cccc(-c3cc(=O)c4c(O)c(OC)c(OC)cc4o3)c2)cc1`, the inhibition of growth at 10 µM with RXF 393 is 4.27%; with NCI/ADR-RES it was 13.3%; in the assay on BT-549, 9.6%; in the assay with K562 it was 11.9%; in the assay on SNB-19, 34.1%; in the assay with MDA-MB-435, 5.59%. The inhibition of growth at 10 µM was 35.5% in the assay on OVCAR-8; 33.7% in the assay with UACC-62; -0.49% with OVCAR-3; 30.2% in the assay with HCT-116; 13.9% with SF-268; 15.4% in the assay on HL-60(TB). In addition, the inhibition of growth at 10 µM in the assay on NCI-H226 is 41.4%; in the assay on SK-MEL-5, 16.2%; in the assay with PC-3, 19.6%; with DU-145, 5.4%; with HCC 2998, 19.4%; in the assay on OVCAR-5 it was 0.04%.
In the case of `COc1cc(NC(=O)c2cccc(-c3cc(=O)c4c(O)c(OC)c(OC)cc4o3)c2)cc(OC)c1OC`, the inhibition of growth at 10 µM in the assay with RXF 393 stood at 25%; in the assay on NCI/ADR-RES it was 50.6%; with BT-549, 93%; in the assay with K562, 45.5%; with SNB-19 it was 50%; in the assay on MDA-MB-435, 34.6%. Moreover, the inhibition of growth at 10 µM in the assay on OVCAR-8 came to 76.9%; with UACC-62 it was 50.6%; in the assay on OVCAR-3 it was 76.2%; in the assay with HCT-116, 55.2%; in the assay with SF-268 it was 38.1%; in the assay with HL-60(TB), 22%. Besides, the inhibition of growth at 10 µM turned out to be 92.3% in the assay with NCI-H226; 60.8% in the assay with SK-MEL-5; 50.2% with PC-3; 42.8% in the assay with DU-145; 34% with HCC 2998; 22.6% in the assay on OVCAR-5. Also, the pIC50 (in assay [1]; in the assay on L132) was under 4.00 throughout.
Consider `COc1cc2oc(-c3cccc(NC(=O)c4ccccc4)c3)cc(=O)c2c(OC)c1OC`, for which the inhibition of growth at 10 µM with RXF 393 stood at 25.6%; in the assay with NCI/ADR-RES, 25.5%; in the assay with BT-549 it was 25.9%; in the assay on K562, 56.9%; in the assay with SNB-19 it was 8.59%; in the assay on MDA-MB-435, 19.3%. For the same compound, the inhibition of growth at 10 µM is 39% with OVCAR-8; 33.2% in the assay with UACC-62; 15.8% in the assay on OVCAR-3; 32.3% in the assay with HCT-116; 27.7% with SF-268; 39.5% in the assay on HL-60(TB). Besides, the inhibition of growth at 10 µM is 18.6% in the assay with NCI-H226; 36.8% in the assay with SK-MEL-5; 46.9% in the assay with PC-3; 14.5% with DU-145; 12.2% in the assay on HCC 2998; -0.09% in the assay with OVCAR-5.
For the compound `COc1ccccc1C(=O)Nc1cccc(-c2cc(=O)c3c(O)c(OC)c(OC)cc3o2)c1`, the inhibition of growth at 10 µM is -12.1% in the assay on RXF 393; 5.26% with NCI/ADR-RES; 25.1% in the assay on BT-549; 15.5% in the assay on K562; 25.4% in the assay on SNB-19; 1.26% in the assay on MDA-MB-435. Moreover, the inhibition of growth at 10 µM is 17.5% in the assay on OVCAR-8; 30.2% in the assay with UACC-62; -14.6% in the assay on OVCAR-3; 11.7% in the assay with HCT-116; 8.58% in the assay with SF-268; 0.6% with HL-60(TB). For the same compound, the inhibition of growth at 10 µM with NCI-H226 is 13%; in the assay with SK-MEL-5, 13.4%; in the assay on PC-3, 10.3%; with DU-145 it was -2.87%; in the assay on HCC 2998 it was -9.63%; with OVCAR-5, 5.27%.
